Reference: ChEMBL document CHEMBL4665779, “Novel 2-Substituted 3-Hydroxy-1,6-dimethylpyridin-4(1H)-ones as Dual-Acting Biofilm Inhibitors of Pseudomonas aeruginosa” (J Med Chem, 2020)
Calls of active or inactive are those of the source. The rule behind the calls is not given here.

What was measured:
Pseudomonas aeruginosa [1] = assay: Inhibition of biofilm formation in multidrug resistant Pseudomonas aeruginosa 1121 at 1.25 uM relative to control; format: functional
Pseudomonas aeruginosa [2] = assay: Antibiofilm activity against Pseudomonas aeruginosa PAO1 harboring sigma factor-Pvds mutant assessed as inhibition of biofilm formation at 20 uM relative to control; format: functional
[3] = tested on: Pseudomonas aeruginosa PAO1; assay: Induction of iron chelation in Pseudomonas aeruginosa PAO1 assessed as increase in iron deficiency by measuring change in total ferric ion concentration at 5 uM by inductively coupled plasma mass spectrometry (reference value: 1.91 +/- 0.8 uM)
In short: (§1)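 PAO1 (OD600 0.05) was diluted 1:100 into ABTGC medium and grown 24 h at 37 °C with shaking, with compound; DFP at 20 μM was the reference. Pellets were washed twice in HEPES and lysed with lysozyme in 50 mM HEPES plus sonication for 30 min. Lysates were digested with 1 M nitric acid, centrifuged, and analysed by ICP-MS. Mean ± SD, triplicate.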

Pseudomonas aeruginosa [4] = assay: Inhibition of biofilm formation in multidrug resistant Pseudomonas aeruginosa 1129 at 1.25 uM relative to control; format: functional
Pseudomonas aeruginosa [5] = assay: Inhibition of biofilm formation in multidrug resistant Pseudomonas aeruginosa 1121 at 20 uM relative to control; format: functional
Pseudomonas aeruginosa [6] = assay: Inhibition of biofilm formation in multidrug resistant Pseudomonas aeruginosa FB at 1.25 uM relative to control; format: functional
Pseudomonas aeruginosa [7] = assay: Inhibition of swarming motility of Pseudomonas aeruginosa PAO1 measured after 16 hrs; format: functional, organism-based; conditions: dose microM 1.25-20, time 16.0 hrs
In short: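 LB plates with 0.5% agar, 0.5% casamino acids and 0.5% glucose contained compound at 0–20 μM. Plates were dried 1 h, then 1 μL PAO1 (OD600 1) was spotted on the centre. Incubation was 16 h at 37 °C; three independent experiments.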

[8] = tested on: Pseudomonas aeruginosa PAO1; assay: Induction of iron chelation in Pseudomonas aeruginosa PAO1 assessed as increase in iron deficiency by measuring change in total ferric ion concentration at 10 uM by inductively coupled plasma mass spectrometry (reference value: 1.91 +/- 0.8 uM); in short: as §1
Pseudomonas aeruginosa [9] = assay: Inhibition of twitching motility in Pseudomonas aeruginosa PAO1 assessed at 1.25 to 20 uM measured after 16 hrs; format: functional; conditions: dose microM 1.25-20, time 16.0 hrs
In short: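 Plates of LB with 1% agar, 0.5% casamino acids and 0.5% glucose contained compound at 0–20 μM. After drying 1 h, 1 μL PAO1 (OD600 1) was inoculated at the plate bottom and incubated 16 h at 37 °C. Three independent experiments.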

[10] = molecular target: T1, Anthranilate--CoA ligase (Pseudomonas aeruginosa (strain ATCC 15692 / DSM 22644 / CIP 104116 /JCM 14847 / LMG 12228 / 1C / PRS 101 / PAO1)) (UniProt Q9I4X3); assay: Inhibition of pqsA fluorescence in Pseudomonas aeruginosa PAO1 transfected with GFP by measuring fluorescence intensity every 15 mins for 12 hrs by microtiter plate reader assay; conditions: dose microM 1.25-20, time 12.0 hrs
T1 sequence (whole entry): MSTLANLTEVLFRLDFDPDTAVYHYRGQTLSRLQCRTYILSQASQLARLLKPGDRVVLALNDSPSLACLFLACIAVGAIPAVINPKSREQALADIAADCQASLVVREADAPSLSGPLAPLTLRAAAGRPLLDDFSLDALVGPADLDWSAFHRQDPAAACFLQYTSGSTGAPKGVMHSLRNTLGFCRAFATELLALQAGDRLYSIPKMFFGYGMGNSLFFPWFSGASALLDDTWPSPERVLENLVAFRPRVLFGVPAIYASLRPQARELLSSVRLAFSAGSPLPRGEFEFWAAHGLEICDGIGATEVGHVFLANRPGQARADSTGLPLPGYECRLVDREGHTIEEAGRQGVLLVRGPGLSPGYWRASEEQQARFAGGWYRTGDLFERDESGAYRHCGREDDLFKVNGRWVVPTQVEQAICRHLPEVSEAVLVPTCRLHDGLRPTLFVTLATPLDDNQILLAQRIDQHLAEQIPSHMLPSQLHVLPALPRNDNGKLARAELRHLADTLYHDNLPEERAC
In short: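 PAO1-gfp, PAO1-lasB-gfp, PAO1-rhlA-gfp or PAO1-pqsA-gfp reporters were grown overnight in LB, then diluted in ABTGC medium to OD600 0.02, with compound at 1.25–20 μM. Controls were 0.1% DMSO and a blank. OD600 and GFP fluorescence (ex 485/em 535 nm) were read every 15 min for at least 12 h at 37 °C; triplicate.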

Pseudomonas aeruginosa [11] = assay: Inhibition of biofilm formation in multidrug resistant Pseudomonas aeruginosa 1121 at 10 uM relative to control; format: functional
Pseudomonas aeruginosa [12] = assay: Inhibition of biofilm formation in multidrug resistant Pseudomonas aeruginosa 1121 at 2.5 uM relative to control; format: functional
[13] = tested on: Pseudomonas aeruginosa PAO1; assay: Induction of iron chelation in Pseudomonas aeruginosa PAO1 assessed as increase in intracellular pyochelin level at 1.25 to 20 uM in presence of 10 uM FeCl3 by fluorescence microplate reader assay; format: cell-based; conditions: dose microM 1.25-20

CCCCCCC(=O)NCc1c(O)c(=O)cc(C)n1C
inhibition at 1.25 µM (Pseudomonas aeruginosa [1]): 11.8% | inhibition at 20 µM (Pseudomonas aeruginosa [2]): 20% | Activity [3]: 1.17 µM | inhibition at 1.25 µM (Pseudomonas aeruginosa [4]): 12.7% | inhibition at 20 µM (Pseudomonas aeruginosa [5]): 23.2% | inhibition at 1.25 µM (Pseudomonas aeruginosa [6]): -5.12% | inhibition (Pseudomonas aeruginosa [7]): Dose-dependent effect | Activity [8]: 0.97 µM | inhibition (Pseudomonas aeruginosa [9]): inactive | inhibition [10]: Dose-dependent effect | inhibition at 10 µM (Pseudomonas aeruginosa [11]): 4.41% | inhibition at 2.5 µM (Pseudomonas aeruginosa [12]): 7.68% | Activity [13]: Active
